The values below come from ChEMBL document CHEMBL4428127, “Discovery of 5-Phenyl-N-(pyridin-2-ylmethyl)-2-(pyrimidin-5-yl)quinazolin-4-amine as a Potent I Kur Inhibitor” (ACS Med Chem Lett, 2016).

pIC50: −log10 of the molar value.

The target in series [1] is T1, Potassium voltage-gated channel subfamily A member 5 (Homo sapiens, UniProt P22460). As to the kind of experiment: Inhibition of human Kv1.5 transfected in mouse LTK cells at 0.3 uM. In kind it is cell-based.
Series [2] deals with Voltage-gated inwardly rectifying potassium channel KCNH2 (Homo sapiens, UniProt Q12809). In words: Inhibition of human ERG expressed in HEK293 cells by thallium flux assay. Format: cell-based.
The target in series [3] is T1, Potassium voltage-gated channel subfamily A member 5. As to the kind of experiment: Inhibition of human Kv1.5 transfected in mouse LTK cells. Format: cell-based.
Series [4] concerns the target T2, hERG (KCNH2) (Homo sapiens, UniProt Q12809). In words: Inhibition of human ERG expressed in HEK293 cells at 1 uM by thallium flux assay. The note with it: HEK293 cells that express hERG. Format: cell-based. On the technique in general: hERG is a cardiac potassium channel; its block is linked to QT prolongation.
A short description of series [5]: Half life in Sprague-Dawley rat hemodynamic/VERP model at 2 mg/kg, iv. Format: ADME, organism-based. The note with it: in vivo.
Another series concerns Rattus norvegicus. As to the kind of experiment: Pro-arrhythmic activity in rat assessed as increase in ventricular effective refractory period at 10 mg/kg, iv as 10 mins infusion. In kind it is ADME, organism-based. The note with it: in vivo. Put shortly:
(§1)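 Rats fitted with a multielectrode catheter in the left ventricle to record ventricular effective refractory period. Dose 10 mg/kg i.v. infused over 10 min, n = 2. Percent VERP increase reported together with the plasma concentration reached.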

Series [6] can be described thus: Clearance in Sprague-Dawley rat hemodynamic/VERP model at 2 mg/kg, iv. The following applies: in vivo. In kind it is ADME, organism-based.
Series [7] in a line: Stability in rat liver microsomes. Format: ADME, Microsome. (In general: Microsomes from liver hold many membrane-bound enzymes, among them those of drug oxidation.)
The nature of series [8]: Toxicity in rabbit assessed as change in heart rate at 3 mg/kg, iv as 30 mins infusion measured at 20 mins. Format: organism-based, Oryctolagus cuniculus. The note with it: in vivo. Put shortly:
(§2)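 Anesthetized rabbits given 3 mg/kg i.v. in DMF vehicle, infused over 30 min, n = 3–4. Atrial ERP, VERP, QTc (Delta QTc cf), systolic and mean blood pressure, and heart rate recorded as change at 20 min. Plasma concentration sampled at the end of infusion.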

A short description of series [9]: Half life in Sprague-Dawley rat hemodynamic/VERP model at 5 mg/kg, po. Format: ADME, organism-based. The note with it: in vivo.
The nature of series [10]: Plasma concentration in rabbit at 3 mg/kg, iv as 30 mins infusion. Format: ADME, organism-based, Oryctolagus cuniculus. The method, boiled down:
as §2

A short description of series [11]: Volume of distribution at steady state in Sprague-Dawley rat hemodynamic/VERP model at 2 mg/kg, iv. In kind it is ADME, organism-based. The following applies: in vivo, read-out: Vdss.
Series [12] can be described thus: Toxicity in rabbit assessed as change in systolic blood pressure at 3 mg/kg, iv as 30 mins infusion measured at 20 mins. Format: organism-based, Oryctolagus cuniculus. The note with it: in vivo. The method, boiled down: as §2
Series [13] in a line: Toxicity in rabbit assessed as change in mean blood pressure at 3 mg/kg, iv as 30 mins infusion measured at 20 mins. In kind it is organism-based, Oryctolagus cuniculus. The note with it: in vivo. The method, boiled down: as §2
Series [14] can be described thus: Oral bioavailability in Sprague-Dawley rat hemodynamic/VERP model at 5 mg/kg. Format: ADME, organism-based. The note with it: in vivo.
The subject of a further series is Oryctolagus cuniculus. In words: Increase in atrial effective refractory period in rabbit at 3 mg/kg, iv as 30 mins infusion measured at 20 mins. Format: functional. The method, boiled down:
as §2

A short description of series [15]: Pro-arrhythmic activity in rat assessed as plasma concentration required to increase 98 +/- 3% ventricular effective refractory period at 10 mg/kg, iv as 10 mins infusion. Format: ADME, organism-based. Put shortly: as §1
The target of series [16] is T2, hERG (KCNH2). As to the kind of experiment: Inhibition of human ERG expressed in HEK293 cells at 0.3 uM by thallium flux assay. In kind it is cell-based. The note with it: HEK293 cells that express hERG.
For series [17], the target named is T3, Cytochrome P450 2C19 (Homo sapiens, UniProt P33261). In words: Inhibition of CYP2C19 (unknown origin) at 1 uM. Format: ADME.
Series [18] in a line: Metabolic stability in rat liver microsomes assessed as parent compound remaining at 10 mins. The following applies: read-out: Stability. Format: ADME, Microsome. The method, boiled down: (§3)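 Compound incubated with rat or mouse liver microsomes; percent parent remaining measured at 10 min.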
The nature of series [19]: Metabolic stability in mouse liver microsomes assessed as parent compound remaining at 10 mins. In kind it is ADME, Microsome. The following applies: read-out: Stability. Put shortly:
as §3

For series [20], the target named is T4, Cytochrome P450 2C9 (Homo sapiens, UniProt P11712). In words: Inhibition of CYP2C9 (unknown origin) at 1 uM. Format: ADME.
The nature of series [21]: Drug uptake in brain of rat VERP model at 3 mg/kg, iv as 5 mins infusion measured 10 mins post dose. The following applies: read-out: Drug uptake. Format: ADME, organism-based. The method, boiled down:
(§4)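 Rat VERP model, i.v. infusion over 5 min at 3 or 10 mg/kg. Plasma and brain concentrations measured 10 min after the end of infusion.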

Series [22] concerns the target T4, Cytochrome P450 2C9. In words: Inhibition of CYP2C9 (unknown origin) at 4 uM. In kind it is ADME.
A short description of series [23]: Plasma concentration in rat VERP model at 3 mg/kg, iv as 5 mins infusion measured 10 mins post dose. Format: ADME, organism-based. Put shortly:
as §4

Series [24] is described as follows: Toxicity in rabbit assessed as change in corrected QT time interval at 3 mg/kg as 30 mins infusion. In kind it is organism-based, Oryctolagus cuniculus. The following applies: in vivo, iv, 0.5 h. Put shortly: as §2
In series [25] the target is T3, Cytochrome P450 2C19. As to the kind of experiment: Inhibition of CYP2C19 (unknown origin) at 3 uM. In kind it is ADME.
The nature of series [26]: Toxicity in Sprague-Dawley rat VEPR model assessed as seizures at plasma concentration of 7.7 uM administered at 10 mg/kg, iv. Format: organism-based. The note with it: in vivo.
A short description of series [27]: Drug uptake in brain of rat VERP model at 10 mg/kg, iv as 5 mins infusion measured 10 mins post dose. In kind it is ADME, organism-based. The following applies: read-out: Drug uptake. The method, boiled down:
as §4

Series [28] in a line: Plasma concentration in rat VERP model at 10 mg/kg, iv as 5 mins infusion measured 10 mins post dose. Format: ADME, organism-based. The method, boiled down: as §4
For series [29], the target named is T2, hERG (KCNH2). In words: Inhibition of human ERG expressed in HEK293 cells at 10 uM by thallium flux assay. In kind it is cell-based. The note with it: HEK293 cells that express hERG.

T1 sequence (P22460 whole entry): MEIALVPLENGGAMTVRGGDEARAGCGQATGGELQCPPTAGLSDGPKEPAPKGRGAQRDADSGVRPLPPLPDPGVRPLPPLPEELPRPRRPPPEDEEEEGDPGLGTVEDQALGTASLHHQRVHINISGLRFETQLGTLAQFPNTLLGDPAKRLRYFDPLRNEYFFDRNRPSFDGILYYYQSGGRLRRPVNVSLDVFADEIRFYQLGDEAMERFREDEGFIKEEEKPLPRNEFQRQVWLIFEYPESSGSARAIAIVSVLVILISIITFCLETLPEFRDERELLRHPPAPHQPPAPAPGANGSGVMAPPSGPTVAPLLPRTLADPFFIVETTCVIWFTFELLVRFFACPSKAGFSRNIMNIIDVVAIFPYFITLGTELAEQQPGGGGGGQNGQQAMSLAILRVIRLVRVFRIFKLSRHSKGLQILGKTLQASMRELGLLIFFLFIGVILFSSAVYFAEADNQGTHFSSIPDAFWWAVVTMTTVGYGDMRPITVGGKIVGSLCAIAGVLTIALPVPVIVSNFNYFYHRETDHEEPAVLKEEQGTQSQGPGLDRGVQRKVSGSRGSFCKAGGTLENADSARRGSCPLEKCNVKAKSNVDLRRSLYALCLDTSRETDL
T2 sequence (Q12809 whole entry): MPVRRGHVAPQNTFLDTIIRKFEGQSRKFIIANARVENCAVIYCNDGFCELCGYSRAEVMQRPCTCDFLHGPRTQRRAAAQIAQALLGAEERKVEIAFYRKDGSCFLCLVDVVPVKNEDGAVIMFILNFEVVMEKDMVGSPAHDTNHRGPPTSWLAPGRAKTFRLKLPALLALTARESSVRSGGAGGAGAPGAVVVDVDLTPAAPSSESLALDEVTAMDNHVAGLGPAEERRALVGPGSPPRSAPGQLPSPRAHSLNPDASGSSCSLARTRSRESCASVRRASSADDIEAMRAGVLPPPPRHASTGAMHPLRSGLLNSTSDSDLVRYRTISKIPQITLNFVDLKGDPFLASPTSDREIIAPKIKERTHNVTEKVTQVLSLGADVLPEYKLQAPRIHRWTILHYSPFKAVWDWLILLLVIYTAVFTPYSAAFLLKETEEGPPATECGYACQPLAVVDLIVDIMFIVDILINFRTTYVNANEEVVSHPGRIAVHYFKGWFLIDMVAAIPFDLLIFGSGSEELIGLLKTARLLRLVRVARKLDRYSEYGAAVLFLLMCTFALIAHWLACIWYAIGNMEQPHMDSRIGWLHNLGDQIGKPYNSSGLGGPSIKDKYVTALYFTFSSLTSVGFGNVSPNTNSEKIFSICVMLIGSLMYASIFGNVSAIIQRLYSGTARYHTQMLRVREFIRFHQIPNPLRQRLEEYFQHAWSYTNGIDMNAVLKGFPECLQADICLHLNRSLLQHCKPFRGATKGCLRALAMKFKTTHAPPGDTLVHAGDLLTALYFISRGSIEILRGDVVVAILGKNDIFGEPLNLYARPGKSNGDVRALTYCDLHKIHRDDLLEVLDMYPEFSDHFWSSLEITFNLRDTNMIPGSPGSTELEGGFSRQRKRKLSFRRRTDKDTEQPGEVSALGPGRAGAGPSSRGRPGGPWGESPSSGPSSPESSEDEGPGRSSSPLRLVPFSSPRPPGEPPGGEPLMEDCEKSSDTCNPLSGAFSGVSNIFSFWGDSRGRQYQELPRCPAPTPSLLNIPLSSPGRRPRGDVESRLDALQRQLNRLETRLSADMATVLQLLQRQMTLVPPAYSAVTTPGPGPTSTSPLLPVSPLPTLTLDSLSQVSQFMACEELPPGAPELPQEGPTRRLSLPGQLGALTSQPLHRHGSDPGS
Voltage-gated inwardly rectifying potassium channel KCNH2, sequence (Q12809 whole entry): as above
T4 sequence (P11712 whole entry, the tested form may be a part): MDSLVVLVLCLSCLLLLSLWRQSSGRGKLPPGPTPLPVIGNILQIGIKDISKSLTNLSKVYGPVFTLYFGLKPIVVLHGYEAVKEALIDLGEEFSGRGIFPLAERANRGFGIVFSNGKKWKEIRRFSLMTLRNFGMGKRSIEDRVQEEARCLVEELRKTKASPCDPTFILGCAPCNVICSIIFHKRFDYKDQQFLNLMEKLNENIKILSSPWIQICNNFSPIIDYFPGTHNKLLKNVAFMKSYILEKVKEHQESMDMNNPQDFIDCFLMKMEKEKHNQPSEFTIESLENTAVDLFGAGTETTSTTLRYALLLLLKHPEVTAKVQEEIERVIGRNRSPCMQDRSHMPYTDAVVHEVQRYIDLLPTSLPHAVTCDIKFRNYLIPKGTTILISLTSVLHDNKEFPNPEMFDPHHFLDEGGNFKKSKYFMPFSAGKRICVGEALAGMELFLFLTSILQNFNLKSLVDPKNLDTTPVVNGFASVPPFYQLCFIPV
T3 sequence (P33261 whole entry): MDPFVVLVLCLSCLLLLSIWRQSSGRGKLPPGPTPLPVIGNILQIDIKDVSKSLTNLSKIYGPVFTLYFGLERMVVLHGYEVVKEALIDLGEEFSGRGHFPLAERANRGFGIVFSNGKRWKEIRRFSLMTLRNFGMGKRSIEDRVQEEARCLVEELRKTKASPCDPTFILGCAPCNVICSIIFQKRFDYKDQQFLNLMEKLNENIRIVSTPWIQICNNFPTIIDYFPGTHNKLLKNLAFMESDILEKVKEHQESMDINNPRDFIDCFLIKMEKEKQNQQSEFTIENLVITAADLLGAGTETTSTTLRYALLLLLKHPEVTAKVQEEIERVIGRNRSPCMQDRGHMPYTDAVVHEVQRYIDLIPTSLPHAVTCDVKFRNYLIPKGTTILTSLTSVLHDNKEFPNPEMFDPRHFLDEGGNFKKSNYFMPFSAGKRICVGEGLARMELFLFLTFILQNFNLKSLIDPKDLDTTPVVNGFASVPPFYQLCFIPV

For the molecule `NC(=O)c1nc(NCc2ccccn2)c2c(-c3ccccc3)cccc2n1`, the inhibition in series [1] was determined as 9%.
As to `Cc1nc(NCc2ccccn2)c2c(-c3ccccc3)cccc2n1`, the inhibition in series [1] is 72%. In [2], this molecule showed a pIC50 of 5.34.
As to `c1ccc(-c2cccc3nc(-c4cn[nH]c4)nc(NCc4ccccn4)c23)cc1`, in [3], the pIC50 is 6.80. On hERG (KCNH2) [4], this molecule had an inhibition at 1 µM of 88%.
In the case of `Clc1nc(NCc2ccccn2)c2c(-c3ccccc3)cccc2n1`, the pIC50 in series [3] is 7.15; in series [2] it was less than 4.10. Moreover, the half-life in [5] was 7.3 h; in [9], 1.9 h. The Activity with Rattus norvegicus is given as 98%; in [8] it was -3.2%; in series [12], 0.1%; in [13], -1%; with Oryctolagus cuniculus it was 9%. In series [6], this molecule returned a clearance of 8.2 mL/min/kg. Besides, in series [7], the Stability entry is given as “Unstable”. The concentration at 0.5 h in series [10] was found to be 9.1 µM. In series [1], the inhibition was determined as 86%. In addition, in series [11], the Vd came out at 2.3 L/kg. In series [14], the bioavailability was 10%. Besides, the concentration at 10 min in series [15] is 26 µM.
Regarding `FC(F)(F)c1ccc(-c2cccc3nc(-c4cncnc4)nc(NCc4ccccn4)c23)cc1`, in series [3], the pIC50 was 6.82.
`CN(C)c1nc(NCc2ccccn2)c2c(-c3ccccc3)cccc2n1` gave an inhibition in series [1] of 59%. Besides, the pIC50 in series [2] was 5.60.
On to `Clc1nc(NCc2ccccn2)c2cc(-c3ccccc3)ccc2n1`, for which the inhibition in [1] amounted to 14%.
Regarding `COc1ncc(-c2nc(NCc3ccccn3)c3c(-c4ccccc4)cccc3n2)cn1`, the negative logarithm of the IC50 (pIC50) in [3] was 7.00.
Molecule `Clc1nc(NCc2ccccn2)c2ccc(-c3ccccc3)cc2n1` displayed an inhibition in [1] of 9%.
`c1ccc(-c2cccc3nc(C4CC4)nc(NCc4ccccn4)c23)cc1` gave a pIC50 in series [3] of 6.77.
In the case of `COCCNc1ncc(-c2nc(NCc3ccccn3)c3c(-c4ccccc4)cccc3n2)cn1`, in [1], the inhibition came out at 20%.
Turning to `O=c1ccc(-c2nc(NCc3ccccn3)c3c(-c4ccccc4)cccc3n2)c[nH]1`, in [3], the pIC50 was 6.96. On hERG (KCNH2) [16], this molecule gave an inhibition at 0.3 µM of 91%.
`Clc1nc(NCc2ccccn2)c2cccc(-c3ccccc3)c2n1` gave an inhibition in series [1] of 9%.
Same read-out and setting: the same measure for `NC(=O)c1ccc(-c2cccc3nc(-c4cncnc4)nc(NCc4ccccn4)c23)cc1`: 8%.
As for `c1ccc(-c2cccc3nc(-c4cccnc4)nc(NCc4ccccn4)c23)cc1`, the “inhibition (INH)” value against Cytochrome P450 2C19 [17] and at Cytochrome P450 2C9 [20] was “Active” in each case. The same molecule gave a pIC50 in [3] of 7.22. Moreover, the remaining at 10 min was 7% in series [18] and 22% in series [19].
`N#Cc1ccc(-c2nc(NCc3ccccn3)c3c(-c4ccccc4)cccc3n2)cn1` had a pIC50 in [3] of 6.89. At hERG (KCNH2) [4], this molecule yielded an inhibition at 1 µM of 51%.
Turning to `Fc1ccc(-c2cccc3nc(-c4cncnc4)nc(NCc4ccccn4)c23)cc1`, the pIC50 in series [3] is 6.60.
Regarding `Cn1cncc1-c1nc(NCc2ccccn2)c2c(-c3ccccc3)cccc2n1`, the inhibition in [1] amounted to 41%. The molecule also had a pIC50 in series [2] of 5.57.
For `Cc1noc(C)c1-c1nc(NCc2ccccn2)c2c(-c3ccccc3)cccc2n1`, the pIC50 is 7.05 in series [3] and 5.51 in series [2].
For `c1ccc(-c2cccc3nc(-c4cncs4)nc(NCc4ccccn4)c23)cc1`, the values for the negative-log IC50 (pIC50) in [3] and in [2] were 7.30 and 5.21, respectively.
For `c1ccc(-c2cccc3nc(-c4ccncc4)nc(NCc4ccccn4)c23)cc1` the same measures were 7.40 and 5.17.
`Fc1cccc(-c2cccc3nc(-c4cncnc4)nc(NCc4ccccn4)c23)c1` gave an inhibition in series [1] of 37%.
For `FC(F)(F)c1nc(NCc2ccccn2)c2c(-c3ccccc3)cccc2n1`, the results for the pIC50 in [3] and in [2] were 7.10 and 5.00, respectively.
For the molecule `c1ccc(-c2cccc3nc(-c4cncnc4)nc(NCc4ccccn4)c23)cc1`, the pIC50 in series [3] was 7.05. For the same molecule, the remaining at 10 min in [18] was determined as 58%; in [19], 75%. For the same molecule, the results for the half-life in series [5] and in series [9] were 15 h and 3.5 h, respectively. Besides, the concentration at 10 min in [21] was 8.8 µM; in series [23] it was 3.1 µM; in series [27], 25 µM; in [28] it was 7.7 µM. Moreover, the Activity entry is on record as “Non-Toxic” in the series with Rattus norvegicus; -3.1% in [8]; “Non-Toxic” in series [26]; -3.4% in [12]; -3.8% in series [13]; 21.4% in the series with Oryctolagus cuniculus. The clearance in series [6] came out at 4.6 mL/min/kg. In addition, the “inhibition (INH)” value against Cytochrome P450 2C9 [22] and against Cytochrome P450 2C19 [25] was “Active” each time. Besides, the concentration at 0.5 h in [10] came to 2.7 µM. In addition, the Time in series [24] amounted to 13 ms. Further, the Vd in series [11] was found to be 5.2 L/kg. Also, the bioavailability in series [14] is 6.3%. Moreover, the inhibition at 10 µM on hERG (KCNH2) [29] is 43%.
With `Cc1n[nH]c(C)c1-c1nc(NCc2ccccn2)c2c(-c3ccccc3)cccc2n1`, the inhibition in series [1] amounted to 20%.
In series [3], `COc1cncc(-c2nc(NCc3ccccn3)c3c(-c4ccccc4)cccc3n2)c1` showed a pIC50 of 6.92.
Regarding `N#Cc1nc(NCc2ccccn2)c2c(-c3ccccc3)cccc2n1`, the pIC50 in series [3] is 7.30; in series [2], less than 4.10.

As a reminder, the inhibition is the drop in the measured response relative to a control, in per cent. Lower therefore signals a weak effect. For orientation: pIC50 means −log10 of the IC50, conventionally taken in molar units. The low end stands for a high IC50, the high end for a low IC50. Broadly, the half-life is how long it takes for the measured level to halve. Low values mean fast loss, high ones slow loss. A word on the clearance: it is the volume of plasma or blood freed of the substance per unit of time. Usually bioavailability stands for dose-corrected exposure relative to a reference, in per cent.
